Assay results published in ChEMBL document CHEMBL2146441, “2,6-Disubstituted imidazo[2,1-b][1,3,4]thiadiazoles: search for anticancer agents” (2012).

Assays:
Format in all cases: functional
[1] = test system: SF-268; assay: Cytotoxicity against human SF268 cells assessed as cell growth at 10^-5 M after 48 hrs by SRB assay; details: SF-268, 48 h, read-out: Activity
[2] = test system: MDA-MB-435; assay: Cytotoxicity against human MDA-MB-435 cells assessed as cell growth at 10^-5 M after 48 hrs by SRB assay; details: MDA-MB-435, 48 h, read-out: Activity
[3] = test system: UACC-257; assay: Cytotoxicity against human UACC257 cells assessed as cell growth at 10^-5 M after 48 hrs by SRB assay; details: UACC-257, 48 h, read-out: Activity
[4] = test system: SK-OV-3; assay: Cytotoxicity against human SKOV3 cells assessed as cell growth at 10^-5 M after 48 hrs by SRB assay; details: SK-OV-3, 48 h, read-out: Activity
[5] = test system: OVCAR-5; assay: Growth inhibition of human OVCAR5 cells after 48 hrs by SRB assay; details: OVCAR-5, 48 h
Outline: (§1)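 Adherent NCI-60 lines grown in RPMI 1640 with 5% FBS, seeded at 5000–40,000 cells/well, and preincubated 24 h at 37 °C, 5% CO2. Compound, stocked in DMSO, given either once at 10^-5 M or at five 10-fold dilutions for 48 h. Cells fixed with cold TCA (final 10%), stained with 0.4% SRB, and read at 515 nm. GI50 taken as 50% reduction in net protein increase versus time-zero and control plates.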

[6] = test system: A498; assay: Growth inhibition of human A498 cells after 48 hrs by SRB assay; details: A498, 48 h
Outline: (§2)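 Same 48 h NCI-60 five-dose SRB protocol. Adherent lines were fixed with cold TCA at 10% final; suspension lines such as CCRF-CEM were fixed with 16% final TCA. Stain was 0.4% SRB in 1% acetic acid for 10 min, solubilized in 10 mM Tris base and read at 515 nm. GI50 came from log concentration–growth curves, solving [(Ti−Tz)/(C−Tz)]×100 = 50.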

[7] = test system: BT-549; assay: Growth inhibition of human BT549 cells after 48 hrs by SRB assay; details: BT-549, 48 h; for CC50: read-out: LC50 (the source's name); outline: as §2
[8] = test system: HL-60; assay: Cytotoxicity against human HL60 cells assessed as cell growth at 10^-7 M after 48 hrs by SRB assay; details: HL-60, 48 h, read-out: Activity
Outline: (§3)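 NCI-60 five-dose screen. Cells were grown in RPMI 1640 with 5% FBS and seeded at 5000–40,000 cells/well according to doubling time. They were pre-incubated 24 h at 37 °C in 5% CO₂, and time-zero (Tz) plates were TCA-fixed at drug addition. Five 10-fold dilutions of DMSO stock were applied for 48 h. Read-out was SRB staining, 515 nm absorbance, with percent growth calculated versus Tz and untreated control.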

[9] = test system: U-251; assay: Cytotoxicity against human U251 cells assessed as cell growth at 10^-7 M after 48 hrs by SRB assay; details: U-251, 48 h, read-out: Activity
[10] = test system: Malme-3M; assay: Cytotoxicity against human MALME-3M cells assessed as cell growth at 10^-7 M after 48 hrs by SRB assay; details: read-out: Activity
[11] = test system: OVCAR-8; assay: Cytotoxicity against human OVCAR8 cells assessed as cell growth at 10^-4 M after 48 hrs by SRB assay; details: OVCAR-8, 48 h, read-out: Activity
[12] = test system: ACHN; assay: Cytotoxicity against human ACHN cells assessed as cell growth at 10^-7 M after 48 hrs by SRB assay; details: read-out: Activity
Outline: (§4)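 NCI-60 screen: lines kept in RPMI 1640 with 5% FBS, seeded at 5000–40,000 cells/well by doubling time, preincubated 24 h at 37 °C in 5% CO2. Time-zero plates TCA-fixed at drug addition. DMSO stocks diluted in medium, 48 h exposure. Fixation in cold TCA (final 10% adherent, 16% suspension), 0.4% SRB stain, solubilised in 10 mM Tris base, A515. Percent growth computed against control and time-zero.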

[13] = test system: NCI-H322M; assay: Cytotoxicity against human NCI-H322M cells assessed as cell growth at 10^-8 M after 48 hrs by SRB assay; details: read-out: Activity
[14] = test system: NCI-H522; assay: Cytotoxicity against human NCI-H522 cells assessed as cell growth at 10^-8 M after 48 hrs by SRB assay; details: NCI-H522, 48 h, read-out: Activity
[15] = test system: HT-29; assay: Cytotoxicity against human HT-29 cells assessed as cell growth at 10^-8 M after 48 hrs by SRB assay; details: HT-29, 48 h, read-out: Activity; outline: as §3
[16] = test system: SK-MEL-2; assay: Cytotoxicity against human SK-MEL-2 cells assessed as cell growth at 10^-8 M after 48 hrs by SRB assay; details: SK-MEL-2, 48 h, read-out: Activity
[17] = test system: SK-MEL-28; assay: Cytotoxicity against human SK-MEL-28 cells assessed as cell growth at 10^-8 M after 48 hrs by SRB assay; details: SK-MEL-28, 48 h, read-out: Activity
[18] = test system: A498; assay: Cytotoxicity against human A498 cells assessed as cell growth at 10^-8 M after 48 hrs by SRB assay; details: A498, 48 h, read-out: Activity; outline: as §4
[19] = test system: CAKI-1; assay: Cytotoxicity against human Caki1 cells assessed as cell growth at 10^-8 M after 48 hrs by SRB assay; details: CAKI-1, 48 h, read-out: Activity; outline: as §4
[20] = test system: SR; assay: Cytotoxicity against human SR cells assessed as cell growth at 10^-6 M after 48 hrs by SRB assay; details: read-out: Activity
[21] = test system: NCI-H226; assay: Cytotoxicity against human NCI-H226 cells assessed as cell growth at 10^-6 M after 48 hrs by SRB assay; details: NCI-H226, 48 h, read-out: Activity
[22] = test system: KM12; assay: Cytotoxicity against human KM12 cells assessed as cell growth at 10^-6 M after 48 hrs by SRB assay; details: KM12, 48 h, read-out: Activity
[23] = test system: SNB-75; assay: Cytotoxicity against human SNB75 cells assessed as cell growth at 10^-6 M after 48 hrs by SRB assay; details: SNB-75, 48 h, read-out: Activity
[24] = test system: LOX IMVI; assay: Cytotoxicity against human LOXIMVI cells assessed as cell growth at 10^-6 M after 48 hrs by SRB assay; details: read-out: Activity
[25] = test system: SK-MEL-28; assay: Cytotoxicity against human SK-MEL-28 cells assessed as cell growth at 10^-6 M after 48 hrs by SRB assay; details: SK-MEL-28, 48 h, read-out: Activity
[26] = test system: NCI-H226; assay: Growth inhibition of human NCI-H226 cells after 48 hrs by SRB assay; details: NCI-H226, 48 h; for CC50: read-out: LC50 (the source's name); outline: as §1
[27] = test system: DU-145; assay: Cytotoxicity against human DU145 cells assessed as cell growth at 10^-6 M after 48 hrs by SRB assay; details: DU-145, 48 h, read-out: Activity; outline: as §4
[28] = test system: MCF7; assay: Cytotoxicity against human MCF7 cells assessed as cell growth at 10^-6 M after 48 hrs by SRB assay; details: MCF7, 48 h, read-out: Activity

Row | Structure (SMILES) | growth at 10 µM [1] [%] | growth at 10 µM [2] [%] | growth at 10 µM [3] [%] | growth at 10 µM [4] [%] | GI50 [5] [µM] | LC50 [5] [µM] | TGI [5] [µM] | GI50 [6] [µM] | LC50 (concentration giving 50% net cell kill) [6] [µM] | TGI [6] [µM] | GI50 [7] [µM] | TGI [7] [µM] | CC50 [7] [µM] | growth at 0.1 µM [8] [%] | growth at 0.1 µM [9] [%] | growth at 0.1 µM [10] [%] | growth at 100 µM [11] [%] | growth at 0.1 µM [12] [%] | growth at 0.01 µM [13] [%] | growth at 0.01 µM [14] [%] | other results
1 | COc1ccc(-c2nn3cc(-c4cccc(N)c4)nc3s2)cc1 | 26 | 11 | 63 | 2 | 8.54 | > 100 | 47.1 | 1.11 | 45.2 | 5.73 | 3.88 | 30.8 | > 100 | 95 | 106 | 97 | -54 | 105 | 100 | 82 | growth at 0.01 µM [15]: 100%; growth at 0.01 µM [16]: 93%; growth at 0.01 µM [17]: 95%; growth at 0.01 µM [18]: 87%; growth at 0.01 µM [19]: 86%; growth at 1 µM [20]: 81%; growth at 1 µM [21]: 58%; growth at 1 µM [22]: 84%; growth at 1 µM [23]: 52%; growth at 1 µM [24]: 77%; growth at 1 µM [25]: 80%; GI50 [26]: 1.53 µM; TGI [26]: 16.2 µM; CC50 [26]: 71.6 µM; growth at 1 µM [27]: 93%; growth at 1 µM [28]: 65%
2 | COc1ccc(-c2nn3cc(-c4ccc(O)cc4O)nc3s2)cc1 | 14 | 14 | 36 | -67 | 3.43 | > 100 | > 100 | 0.365 | > 100 | 2.56 | 2.36 | 28.1 | > 100 | 92 | 92 | 90 | -8 | 101 | 89 | 89 | growth at 0.01 µM [15]: 98%; growth at 0.01 µM [16]: 93%; growth at 0.01 µM [17]: 95%; growth at 0.01 µM [18]: 82%; growth at 0.01 µM [19]: 95%; growth at 1 µM [20]: 72%; growth at 1 µM [21]: 61%; growth at 1 µM [22]: 86%; growth at 1 µM [23]: 33%; growth at 1 µM [24]: 82%; growth at 1 µM [25]: 73%; GI50 [26]: 1.43 µM; TGI [26]: 6.95 µM; CC50 [26]: > 100 µM; growth at 1 µM [27]: 91%; growth at 1 µM [28]: 70%
